Assay outcomes from PubChem BioAssay.
Hits are enriched below; roughly 3.8% of the tested compounds scored in any of these assays.
B2AR ag: human beta-2 adrenergic receptor agonism by FAP; P07550; Am2.2-beta2AR cells, FAP receptor internalization, flow cytometry; hit rate 0.43% among 340,000; response, % (test concentration not listed);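 active = response above a set limit, near 3 SD of response in nonfluorescent compounds, cut at about 42% in these data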
Target sequence (P07550 whole entry, looked up): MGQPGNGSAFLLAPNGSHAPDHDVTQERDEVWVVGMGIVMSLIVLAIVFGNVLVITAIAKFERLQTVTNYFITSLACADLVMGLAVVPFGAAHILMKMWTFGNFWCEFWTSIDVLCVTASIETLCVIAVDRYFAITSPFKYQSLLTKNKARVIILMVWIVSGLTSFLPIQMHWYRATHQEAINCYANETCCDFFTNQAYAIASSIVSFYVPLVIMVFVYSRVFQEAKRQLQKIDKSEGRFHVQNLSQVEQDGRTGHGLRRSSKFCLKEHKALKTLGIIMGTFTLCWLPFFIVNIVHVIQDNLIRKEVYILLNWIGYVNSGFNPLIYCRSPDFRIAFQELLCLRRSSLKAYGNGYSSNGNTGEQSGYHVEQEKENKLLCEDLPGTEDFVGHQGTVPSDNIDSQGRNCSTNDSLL
T cell modulator: T cell immune modulators affecting CD8 T cell-vesicle binding; 2C CD8+ T cell-vesicle binding, flow cytometry; hits give low values; response (vesicle binding), % at 7 µM; hit rate 0.068% among 330,000;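 active = response, share of CD8 T cells binding vesicles, and their 90th percentile fluorescence all below set limits, cut at about 80% in these data, passing the limit was not always enough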;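 note: values below 100% mean blocked vesicle binding to the CD8+ T cells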
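Also added: QL9-peptide-loaded Drosophila micro-vesicles bearing Ld, ICAM-1 and B7-1; Test system: purified 2C TCR transgenic mouse naive CD8+ T cells; Measured by: cytometric PE anti-B7-1 and Alexa647 anti-CD8 signals after 1% paraformaldehyde fixation; Timing: binding step 1.5 h, 37 °C, antibody labelling 20 min, ice.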
Granule exo inh: lytic granule exocytosis inhibition | AID 651702 | hit rate 0.66% among 360,000 | inhibition, % at 10 µM | TALL-104 LAMP-1 surface exposure, flow cytometry; cells stimulated with thapsigargin and PMA;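 active = inhibition above about 55%, limit read from the data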
V-ATPase pH: regulators of yeast V-ATPase proton transport; S. cerevisiae, pHLuorin cytosolic pH fluorescence; response, % at 10 µM; hit rate 0.37% among 350,000; AID 504577; in the data active = response mostly above about 7.3%, no sharp cut-off; inactive = mostly below about 5.4%; note: actives read high
MPTP inh: permeability transition pore inhibition; hit rate 1.4% among 360,000; inhibition, % at 10 µM; isolated mouse mitochondria, Ca2+ swelling absorbance, 30 min;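 active = inhibition of 50% or more, scaled per plate between neutral and stimulator controls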;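 note: 0% = DMSO wells given calcium and 100% = 1 mM EGTA wells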
rCAG RNA binder: r(CAG) repeat RNA binding; AID 651821; TO-PRO-1 dye displacement fluorescence; inhibition, % at 3 µM; hit rate 1.3% among 370,000;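 active = inhibition above the plate cutoff, the mean of all test compounds on that plate plus 3 SD, cut at about 35% in these data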;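 note: 0% = DMSO alone and 100% = 100 µM mitoxantrone as full dye displacement; higher means more dye released from RNA so lower well fluorescence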
rCAG binder conf: r(CAG) RNA repeat binding, confirmation | hit rate 70% among 4,300 | TO-PRO-1 dye displacement fluorescence | shares compounds with rCAG RNA binder | AID 652065 | inhibition, % at 3 µM;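 active = inhibition above a per-plate cutoff, the mean inhibition of sample wells plus 3 SD, cut at about 35% in these data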;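 note: loss of TO-PRO-1 fluorescence as compound displaces dye from 1x1 AA loop RNA; 0% = DMSO only wells and 100% = 100 µM mitoxantrone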
DNA CAG counter: counter-screen for rCAG RNA binders: DNA CAG dye complex inhibitors. shares compounds with rCAG RNA binder. d(CAG) DNA oligo TO-PRO-1 dye displacement, fluorescence. inhibition, % at 3 µM. hit rate 94% among 4,300;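 active = inhibition above its plate's cutoff, the mean test-well inhibition plus 3 SD, cut at about 4.8% in these data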;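 note: 0% = DNA dye mix with DMSO and 100% = 100 µM mitoxantrone; hits displace the dye from DNA and so lower well fluorescence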
DNA CAG DR: disrupts DNA CAG TO-PRO-1 complex in dose response | IC50, µM | hit rate 20% among 250 | AID 686960 | DNA CAG/GTC duplex TO-PRO-1 dye displacement fluorescence | shares compounds with rCAG RNA binder; in the data active = IC50 below about 10 µM
The depositor's hits bear a star; i = inactive; x = no result shown.

SMILES	B2AR ag	T cell modulator	Granule exo inh	V-ATPase pH	MPTP inh	rCAG RNA binder	rCAG binder conf	DNA CAG counter	others
O=C(CSc1nnc(-c2ccccc2)n1-c1ccc(Cl)cc1)Nc1cccc2ccccc12	x	x	x	x	x	7.7	x	x
O=c1nc(Nc2cccc(Cl)c2)oc2cc(Cl)oc(=O)c12	38.8	271.2	3.9	-1.2	0.9	44.2*	56.0*	15.8*	DNA CAG DR=8.48*
CCOc1ccc(C2C(C(=O)Nc3ccccc3)=C(C)N=c3s/c(=C/c4cccc(OCC(=O)O)c4)c(=O)n32)cc1 (stereo not drawn)	0.2	619.9	-3.8	-1.8	0.0	67.2*	82.5*	53.8*
COc1ccc(/C=N/NC(=O)c2[nH]c3ccc(Cl)cc3c2-c2ccccc2)c(C(=O)O)c1OC	-6.0	280.5	-17.3	4.5	-0.9	64.3*	65.7*	25.1*
O=C(O)Cc1c[nH]c2cccc(O)c12	-2.8	169.9	7.8	0.2	-1.7	45.9*	28.9	12.6*
NNc1ncnc2scc(-c3ccc(Cl)cc3)c12	-13.8	234.9	-3.3	-3.0	-9.6	1.8	x	x
Cc1ccc2c(c1)C1CS(=O)(=O)N(Cc3ccccc3)C(=O)N1C2 (stereo not drawn)	x	x	x	x	x	0.8	x	x
COc1ccc2nc(-n3c(O)c(C4=c5ccccc5=NC4=O)[nH]c3=S)sc2c1	13.9	359.9	-3.6	-7.9	10.0	49.5*	93.6*	78.5*
Cc1ccc(-c2nc3ccccc3s2)cc1NC(=S)NC(=O)/C=C/c1ccco1	-7.2	368.8	0.5	1.3	-1.9	12.7	x	x
O=c1c(O)cccc2cc(O)c(O)c(O)c12	5.3	204.8	0.8	3.9	4.9	51.0*	78.4*	47.8*
CCOc1cc(/C=N/N=C2/NC(=O)C(CC(=O)O)S2)ccc1OCc1ccc(Cl)cc1 (stereo not drawn)	-4.8	300.1	0.7	-1.2	5.1	59.7*	40.1*	10.5*
O=C(O)c1ccc(-n2ncc3c2/C(=C/c2cccc([N+](=O)[O-])c2)CC3)cc1	17.6	178.0	1.5	-2.3	4.6	5.2	x	x
Clc1ccccc1-c1nc(-c2ccccc2)n[nH]1	-10.2	257.5	-2.5	1.6	2.6	-1.4	x	x
O=C(O)Cc1sc(Nc2ccc(Cl)cc2)nc1-c1cccs1	-5.1	x	x	-1.4	x	57.8*	53.8*	29.3*	DNA CAG DR=5.96*
CCOC(=O)C1CCN(S(=O)(=O)c2ccc3c(c2)NC(=O)C(C)S3)CC1 (stereo not drawn)	13.6	283.7	-10.9	1.2	-0.7	-4.9	x	x
Cc1ccc([C@H]2C(C(=O)O)=CC[C@@H](c3ccc(C)cc3)N2S(=O)(=O)c2ccc(C)cc2)cc1	-1.0	238.7	0.3	-1.1	2.9	76.2*	66.7*	29.6*
Cc1ccc(C(C)C)c(OCC(=O)NS(=O)(=O)c2ccc(Cl)cc2)c1	2.7	367.6	1.5	2.5	5.2	50.5*	36.4*	7.0*
COc1cc(C2Nc3cccc4cccc(c34)N2)ccc1O	15.2	427.9	2.1	1.0	0.7	52.8*	48.2*	25.6*
O=[N+]([O-])c1ccc2nc(NS(=O)(=O)c3ccc(Cl)cc3)sc2c1	0.4	373.4	-9.5	2.5	6.6	72.2*	75.7*	28.5*
CC1(C(=O)NS(=O)(=O)c2ccccc2Cl)CCN1C(=O)c1cccc2ccccc12 (stereo not drawn)	x	x	-1.4	x	1.4	22.0	x	x
Clc1nssc1=Nc1ccccc1	1.8	x	-0.8	-0.3	-2.7	x	x	x
COc1ccc(Nc2ccccc2C(=O)O)cc1	-1.2	155.9	-0.1	-0.1	-0.9	-2.3	x	x
Cc1ccc2nc(/C(C#N)=C/c3ccc(O)c(O)c3)[nH]c2c1	-144.4	i	4.8	0.4	5.2	13.4	x	x
Nc1ccc(C(=O)N/N=C\c2cc(N=Nc3cccc4ccccc34)ccc2O)cc1	x	405.4	-3.7	0.6	6.8	39.1*	28.6	15.2*
CC(C)(C)c1ccc(S(=O)(=O)NC(=O)C2(C)CCN2C(=O)Cc2ccccc2Cl)cc1 (stereo not drawn)	x	x	-1.4	x	1.3	47.0*	56.1*	20.6*
